Data from ChEMBL document CHEMBL1146375, “Synthetic studies on novel benzimidazolopeptides with antimicrobial, cytotoxic and anthelmintic potential” (2007).
Converted amounts (≈) assume the structure as drawn.

system: Staphylococcus aureus; assay: Antibacterial activity against Staphylococcus aureus NCIM 2079 after 18 hrs by tube dilution method; type: functional; settings: NCIM 2079, 18 h
In short: (§1)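 Tube dilution MIC. Stock diluted in sterile broth to seven concentrations from 200 to 3.1 […]. Each tube inoculated with one loopful of test bacterium and incubated 18 h at 37 °C. MIC read from presence or absence of growth.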

SMILES	MIC [µg/mL]
Cc1cc2nc(-c3c(I)cc(C(=O)N[C@@H](Cc4cnc[nH]4)C(=O)N4CCC[C@H]4C(=O)O)cc3I)[nH]c2cc1C	12.5 (≈ 16.6 µM)

system: Escherichia coli; assay: Antibacterial activity against Escherichia coli NCIM 2065 after 18 hrs by disc diffusion method; type: functional; settings: not given
In short: (§2)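 Modified Kirby-Bauer disc diffusion. Plates inoculated with spore suspension (about 6 × 10⁴ spores mL^-1). Sterile 6 mm paper discs carried test samples at 10 mg mL^-1; ciprofloxacin disc as reference, DMF disc as negative control. Plates held 18 h at 37 °C. Inhibition zone diameters (mm) averaged over triplicate sets.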

SMILES	inhibition zone (IZ) [mm]
Cc1cc2nc(-c3c(I)cc(C(=O)N[C@@H](Cc4cnc[nH]4)C(=O)N4CCC[C@H]4C(=O)O)cc3I)[nH]c2cc1C	18

system: Escherichia coli; assay: Antibacterial activity against Escherichia coli NCIM 2065 after 18 hrs by tube dilution method; type: functional; settings: NCIM 2065, 18 h

SMILES	MIC [µg/mL]
Cc1cc2nc(-c3c(I)cc(C(=O)N[C@@H](Cc4cnc[nH]4)C(=O)N4CCC[C@H]4C(=O)O)cc3I)[nH]c2cc1C	12.5 (≈ 16.6 µM)

system: Staphylococcus aureus; assay: Antibacterial activity against Staphylococcus aureus NCIM 2079 after 18 hrs by disc diffusion method; type: functional; settings: not given; in short: as §2

SMILES	inhibition zone (IZ) [mm]
Cc1cc2nc(-c3c(I)cc(C(=O)N[C@@H](Cc4cnc[nH]4)C(=O)N4CCC[C@H]4C(=O)O)cc3I)[nH]c2cc1C	13

system: Pontoscolex corethrurus; assay: Anthelmintic activity against Pontoscolex corethrurus ICARBC 408 assessed as mean death time; type: functional; settings: not given
In short: (§3)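 Earthworms exposed to test suspensions at 2 mg mL−1, prepared by triturating compound with Tween 80 (0.5%) and distilled water, stirring 30 min, then diluting to 0.2% w/v. Mebendazole suspension was made the same way. Death was confirmed by moving worms into 50 °C warm water and looking for movement. Mean death time (min) taken from triplicate sets.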

SMILES	Time [min]
Cc1cc2nc(-c3c(I)cc(C(=O)N[C@@H](Cc4cnc[nH]4)C(=O)N4CCC[C@H]4C(=O)O)cc3I)[nH]c2cc1C	29.33

system: not listed separately; assay: Growth inhibition of DLA cells at 250 ug/mL after 3 hrs; type: functional; settings: Mus musculus
In short: (§4)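 DLA and EAC cells passaged intraperitoneally in albino mice, harvested after 15–20 days and adjusted to 1 × 10⁶ cells/mL. Dilutions in Dulbecco's medium (500–31.25, some down to 3.91 µg/mL; 5-FU reference) mixed 1:1 with cells and held 3 h at 37 °C. Trypan blue exclusion gave % growth inhibition; CTC50 by graphical extrapolation.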

SMILES	inhibition at 250 µg/mL [%]
Cc1cc2nc(-c3c(I)cc(C(=O)N[C@@H](Cc4cnc[nH]4)C(=O)N4CCC[C@H]4C(=O)O)cc3I)[nH]c2cc1C	42.1

system: not listed separately; assay: Growth inhibition of DLA cells after 3 hrs; type: functional; settings: Mus musculus; in short: as §4

SMILES	CC50 [µM]
Cc1cc2nc(-c3c(I)cc(C(=O)N[C@@H](Cc4cnc[nH]4)C(=O)N4CCC[C@H]4C(=O)O)cc3I)[nH]c2cc1C	583

system: Eudrilus; assay: Anthelmintic activity against Eudrilus sp. assessed as mean death time; type: functional; settings: not given; in short: as §3

SMILES	Time [min]
Cc1cc2nc(-c3c(I)cc(C(=O)N[C@@H](Cc4cnc[nH]4)C(=O)N4CCC[C@H]4C(=O)O)cc3I)[nH]c2cc1C	23.86

system: Pseudomonas aeruginosa; assay: Antibacterial activity against Pseudomonas aeruginosa NCIM 2034 after 18 hrs by tube dilution method; type: functional; settings: NCIM 2034, 18 h; in short: as §1

SMILES	MIC [µg/mL]
Cc1cc2nc(-c3c(I)cc(C(=O)N[C@@H](Cc4cnc[nH]4)C(=O)N4CCC[C@H]4C(=O)O)cc3I)[nH]c2cc1C	6 (≈ 7.98 µM)

system: not listed separately; assay: Anthelmintic activity against Megascoplex konkanensis ICARBC 211 assessed as mean death time; type: functional; settings: not given
In short: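 Earthworms exposed to test suspensions at 2 mg mL^-1 (0.2% w/v), made by triturating compound with Tween 80 (0.5%) and distilled water, then mechanically stirred 30 min. Mebendazole suspension prepared alike as reference. Paralysis and death times recorded; death confirmed by no movement in 50 °C water. Means from triplicate sets.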

SMILES	TIME [h]
Cc1cc2nc(-c3c(I)cc(C(=O)N[C@@H](Cc4cnc[nH]4)C(=O)N4CCC[C@H]4C(=O)O)cc3I)[nH]c2cc1C	0.373

system: not listed separately; assay: Growth inhibition of DLA cells at 500 ug/mL after 3 hrs; type: functional; settings: Mus musculus; in short: as §4

SMILES	inhibition at 500 µg/mL [%]
Cc1cc2nc(-c3c(I)cc(C(=O)N[C@@H](Cc4cnc[nH]4)C(=O)N4CCC[C@H]4C(=O)O)cc3I)[nH]c2cc1C	52.6

system: Microsporum audouinii; assay: Antifungal activity against Microsporum audouinii MUCC 545 after 48 hrs by disc diffusion method; type: functional; settings: not given
In short: (§5)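 Agar well diffusion on plates inoculated with spore suspension in normal saline from cultures on Sabouraud's broth. Wells punched and loaded with test samples or griseofulvin at 10 mg mL^-1, with DMSO as negative control. Incubated 48 h at 37 °C.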

SMILES	inhibition zone (IZ) [mm]
Cc1cc2nc(-c3c(I)cc(C(=O)N[C@@H](Cc4cnc[nH]4)C(=O)N4CCC[C@H]4C(=O)O)cc3I)[nH]c2cc1C	10

system: not listed separately; assay: Growth inhibition of DLA cells at 31.25 ug/mL after 3 hrs; type: functional; settings: Mus musculus; in short: as §4

SMILES	inhibition at 31.25 µg/mL [%]
Cc1cc2nc(-c3c(I)cc(C(=O)N[C@@H](Cc4cnc[nH]4)C(=O)N4CCC[C@H]4C(=O)O)cc3I)[nH]c2cc1C	13.2

system: Aspergillus niger; assay: Antifungal activity against Aspergillus niger MUCC 177 after 48 hrs by disc diffusion method; type: functional; settings: not given; in short: as §5

SMILES	inhibition zone (IZ) [mm]
Cc1cc2nc(-c3c(I)cc(C(=O)N[C@@H](Cc4cnc[nH]4)C(=O)N4CCC[C@H]4C(=O)O)cc3I)[nH]c2cc1C	14

system: not listed separately; assay: Growth inhibition of EAC cells at 125 ug/mL after 3 hrs; type: functional; settings: Mus musculus, Ehrlich; in short: as §4

SMILES	inhibition at 125 µg/mL [%]
Cc1cc2nc(-c3c(I)cc(C(=O)N[C@@H](Cc4cnc[nH]4)C(=O)N4CCC[C@H]4C(=O)O)cc3I)[nH]c2cc1C	10.7

system: not listed separately; assay: Growth inhibition of EAC cells at 31.25 ug/mL after 3 hrs; type: functional; settings: Mus musculus, Ehrlich; in short: as §4

SMILES	inhibition at 31.25 µg/mL [%]
Cc1cc2nc(-c3c(I)cc(C(=O)N[C@@H](Cc4cnc[nH]4)C(=O)N4CCC[C@H]4C(=O)O)cc3I)[nH]c2cc1C	7.14

system: Bacillus subtilis; assay: Antibacterial activity against Bacillus subtilis NCIM 2063 after 18 hrs by tube dilution method; type: functional; settings: NCIM 2063, 18 h; in short: as §1

SMILES	MIC [µg/mL]
Cc1cc2nc(-c3c(I)cc(C(=O)N[C@@H](Cc4cnc[nH]4)C(=O)N4CCC[C@H]4C(=O)O)cc3I)[nH]c2cc1C	6 (≈ 7.98 µM)
